Results taken from ChEMBL document CHEMBL5331128, “Alicyclic Ring Size Variation of 4-Phenyl-2-naphthoic Acid Derivatives as P2Y14 Receptor Antagonists” (J Med Chem, 2023).
The source made the active and inactive calls.

Key:
[1] = tested on: Mus musculus; test: Anti-asthmatic activity against OVA/Aspergillus-sensitized protease-mediated C57BL/6J mouse model allergic asthma assessed as reduction in neutrophils in BAL fluid at 10 mg/kg,ip followed by 0.5 hrs OVA challenge and measured after 48 hrs; type: functional, organism-based; conditions: time 48.5 hrs
[2] = Lipophilicity, log D of compound at pH 7.4 incubated for 20 hrs by HPLC analysis; type: physicochemical; conditions: buffer
[3] = Half life in Wistar rat at 0.5 mg/kg, iv and measured upto 24 hrs; type: ADME, organism-based; conditions: in vivo
[4] = target: T1, P2Y purinoceptor 14 (Mus musculus, UniProt Q9ESG6); test: Displacement of fluorescent tracer 4-(4-(1-(4-(1-(6-(3-carboxylato-4-(3-iminio-3H-xanthen-9-yl)benzamido)hexyl)-4,5-dihydro-1H-pyrrol-3-yl)butyl)piperidin-1-ium-4-yl)phenyl)-7-(4-(trifluoromethyl)phenyl)-2-naphthoate from mouse P2Y14R stably expressed in human HEK293 cells by flow cytometry; type: cell-based
T1 sequence (Q9ESG6 whole entry): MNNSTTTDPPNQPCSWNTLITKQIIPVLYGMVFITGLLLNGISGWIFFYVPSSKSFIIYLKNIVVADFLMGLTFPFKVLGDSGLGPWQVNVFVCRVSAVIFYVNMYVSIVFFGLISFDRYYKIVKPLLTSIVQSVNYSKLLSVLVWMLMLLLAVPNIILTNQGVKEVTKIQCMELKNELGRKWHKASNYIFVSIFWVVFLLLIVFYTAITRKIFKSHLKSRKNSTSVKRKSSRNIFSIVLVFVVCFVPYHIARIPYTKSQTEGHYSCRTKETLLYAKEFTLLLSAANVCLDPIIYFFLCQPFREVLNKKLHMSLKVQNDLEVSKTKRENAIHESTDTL
Method in brief: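 Whole-cell competitive binding: CHO cells expressing hP2Y14R (or HEK-293 cells expressing mP2Y14R) incubated with AlexaFluor488-labelled antagonist tracer at 20 nM. […] Ki derived by dividing IC50 by 1.72.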

[5] = tested on: Mus musculus; test: Antiallodynic activity in CCI surgery neuropathic pain Hsd:ICR mouse model assessed as reversal of mechano-allodynia by measuring paw withdrawal threshold at 10 micromol/kg,po and measured at 1 hrs by von frey test; type: functional, organism-based; conditions: dose 10.0 µmol/kg
Method in brief: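 CCI neuropathic pain in adult male CD-1 mice. Single oral gavage dose of 10 μmol/kg on day 7 post-surgery. Vehicle 5% DMSO + 10% (Kolliphor HS 15:DMSO 5:95) in 0.5% methylcellulose, 0.2 mL. Von Frey paw withdrawal threshold on both hindpaws. Mean ± SD; two-way ANOVA with Dunnett's test.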

O=C(O)c1cc(-c2ccc([C@]3(O)[C@@H]4CNC[C@H]3C4)cc2)c2ccc(-c3ccc(C(F)(F)F)cc3)cc2c1
Activity [1]: inactive
logD at 20 h [2]: 1.2
t1/2 [3]: 2.36 h
IC50 [4]: 4.8 nM
Activity [5]: Active
